This is a sample that favours compounds with a hit; in the whole collection about 2.7% have one here.
NR1D1 modulator: modulators of Rev-erb alpha DNA binding, primary screen, biochemical, FITC-DNA, fluorescence polarization, uHTS; Nuclear receptor subfamily 1 group D member 1 (Homo sapiens), P20393; Rev-erbα–FITC-DNA binding, 90 min; activity, % at 10 µM; 370,000 tested, 0.79% active;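 active = activity above about 14%, limit read from the data; passing the limit was not always enough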;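 also: 0% = DMSO wells with 35 nM protein and 100% = DMSO wells with 750 nM protein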
bovine MsrA act: bovine MsrA enzyme activators, primary screen, biochemical, absorbance, HTS; AID 602163, 2012; purified bovine MsrA, absorbance read-out; Methionine sulfoxide reductase A (Bos taurus); 360,000 tested, 0.3% active; activation, % at 10.6 µM; in the data active = activation above about 7.5%;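 also: 0% = vehicle and 100% = reference activator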
ASAP1 inh: inhibitors of human ASAP1 ArfGAP activity, primary screen, biochemical, fluorescence polarization. Arf-GAP with SH3 domain, ANK repeat and PH domain-containing protein 1 (Homo sapiens), …. ASAP1-stimulated ARF1 GTP hydrolysis, GDP FP detection. inhibition, % at 16.5 µM. 360,000 tested, 0.19% active; in the data active = inhibition above about 25%;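 also: 0% = vehicle with enzyme and substrate and 100% = no enzyme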
Target sequence (Q9ULH1 325-724 limits assumed): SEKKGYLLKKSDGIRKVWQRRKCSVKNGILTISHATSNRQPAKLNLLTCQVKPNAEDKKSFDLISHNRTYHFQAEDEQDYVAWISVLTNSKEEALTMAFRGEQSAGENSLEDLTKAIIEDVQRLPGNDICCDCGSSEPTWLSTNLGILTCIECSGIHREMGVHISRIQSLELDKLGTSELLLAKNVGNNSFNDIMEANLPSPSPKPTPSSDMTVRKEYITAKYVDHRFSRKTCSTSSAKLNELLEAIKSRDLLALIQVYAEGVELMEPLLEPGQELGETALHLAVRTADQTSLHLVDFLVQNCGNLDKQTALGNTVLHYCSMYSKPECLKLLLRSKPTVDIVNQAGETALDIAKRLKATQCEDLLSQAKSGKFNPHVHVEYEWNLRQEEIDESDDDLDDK
MsrA inhibitor: bovine MsrA enzyme inhibitors, primary screen, biochemical, absorbance, HTS; 360,000 tested, 0.75% active; purified bovine MsrA, absorbance read-out; Methionine sulfoxide reductase A (Bos taurus); inhibition, % at 15.5 µM; in the data active = inhibition above about 4.5%;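 also: 0% = vehicle wells with enzyme and 100% = reference inhibitor wells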
HGIII-sPLA2 inh: human group III sPLA2 inhibitors, primary screen, biochemical, QFRET, BODIPY PC-A2 liposome substrate. QFRET BODIPY PC-A2 liposome hydrolysis, fluorescence. inhibition, % at 12.2 µM. 370,000 tested, 0.56% active;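 active = inhibition above mean plus 3 SD of compounds lying within the high and low control bounds, cut at about 19% in these data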;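 also: 0% = median of test compound wells and 100% = no enzyme DMSO wells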
ARFGAP1 inh: inhibitors of rat ARFGAP1 GAP activity, primary screen, biochemical, fluorescence polarization, GDP tracer; inhibition, % at 16.5 µM; ADP-ribosylation factor GTPase-activating protein 1 (Rattus norvegicus), Q62848; Arfgap1-stimulated ARF1 GTP hydrolysis, GDP FP detection; 360,000 tested, 0.26% active;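 active = inhibition above a per-plate limit, mean inhibition of low control wells plus 3 SD, cut at about 25% in these data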;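 also: 0% = DMSO wells with enzyme and 100% = wells lacking Arfgap1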
Target sequence (Q62848 1-136 limits assumed): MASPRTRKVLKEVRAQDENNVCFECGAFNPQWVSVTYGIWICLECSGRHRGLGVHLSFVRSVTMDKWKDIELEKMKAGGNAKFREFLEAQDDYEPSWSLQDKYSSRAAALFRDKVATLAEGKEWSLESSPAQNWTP
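material = rat Arfgap1 catalytic domain, aa 1-136 | also added = human ARF1(Δ1-17)-GTP substrate | compound dosing = one concentration, 16.5 µM, DMSO 1.26% | times = GTP hydrolysis reaction 2 h at 25 °C | measured by = FP, GDP Alexa 633 tracer displaced from anti-GDP antibody, 620/688 nm | evaluation = percent inhibition of Arfgap1-stimulated GTP hydrolysis | replication = single well per compound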
Rev-erbA confirm: modulators of Rev-erb alpha DNA binding, confirmation, biochemical, FITC-DNA, fluorescence polarization, single point | 90 min | shares compounds with NR1D1 modulator | 3,000 tested, 61% active | activation, % at 25 µM;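 active = activation at or above a set limit, or at least 3 SD above the negative control mean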;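 also: 0% = 35 nM protein with DMSO and 100% = 750 nM protein high control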
RORg DNA counter: modulation of RORgamma DNA binding, dose response, counter-screen for Rev-erb alpha modulator project, biochemical, fluorescence polarization, FITC-DNA. shares compounds with NR1D1 modulator. purified RORgamma protein-FITC-DNA binding. IC50, µM. 910 tested, 8% active. AID 1259320, 2017;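 active = Compounds whose fitted half-maximal concentration for disrupting protein-DNA binding is below 10 micromolar; the record names Rev-erb in its text, so the target is in doubt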
Starred values were filed as active, the others as inactive; i = inactive; . = no result given; + = active, no number.

SMILES	NR1D1 modulator	bovine MsrA act	ASAP1 inh	MsrA inhibitor	HGIII-sPLA2 inh	ARFGAP1 inh	Rev-erbA confirm	others
CC(C)CNC(=O)OCc1cn(Cc2cc(F)cc(F)c2)nn1	5	.	.	.	2	.	.
COc1ccc(-c2nc(-c3cccs3)c(-c3cccs3)[nH]2)cc1OC	44*	-11	13	4	4	1	64*	RORg DNA counter=>40
CN(Cc1ccccc1F)c1cc2c(c3c1ccn3C)C1CCC2C1 (stereo not drawn)	0	-14	4	1	14	3	.
CCn1cc(C(=O)OCC(=O)Nc2cccc(Cl)c2Cl)c(=O)c2ccc(C)nc21	43*	0	-8	0	-3	6	19*
COc1ccc(OC)c(Nc2ncnc3ccc(Br)cc23)c1	59*	-2	-5	1	-3	5	29*
Cc1ccc(C(=O)NN=Cc2ccc3c(c2)OCO3)cc1	-2	2	-3	3	-3	-2	.
Cc1ccc(S(=O)(=O)Nc2ccc(S(=O)(=O)Nc3cc(C)nc(C)n3)cc2)cc1	1	-1	8	1	-8	0	.
O=C(NCc1ccccc1Cl)c1ccc2c(=O)n(CCCN3CCCC3=O)c(=S)[nH]c2c1	29*	-12	2	0	1	15	18*
COc1ccc(NC(=O)CCCn2cc([N+](=O)[O-])cn2)cc1	26*	-5	11	0	-1	0	0
C[C@H]1COc2cccc(N3CCC[C@H]3CO)c2S(=O)(=O)N1	6	-1	0	-1	7	13	.
COc1ccccc1CNc1ncnc2cc(Cl)ccc12	180*	-2	-3	-1	0	2	137*	RORg DNA counter=i
COc1ccc(Cn2ccc3ccc(-c4ccc5ccn(Cc6ccc(C#N)cc6)c5c4)cc32)cc1	38*	.	.	.	2	.	1
COc1cc2cc(C(=O)N3CCc4ccccc4C3)[nH]c2cc1OC	28*	-3	-7	0	1	-12	11
N#Cc1cc2cc3c(cc2nc1SCC(=O)N1CCOCC1)OCO3	37*	-2	-1	1	3	-3	12
CC(C)C(=O)Nc1cccc(COc2cccc(CN(Cc3ccccc3)C(=O)OC(C)(C)C)c2)c1	6	-11	-3	0	-13	-2	.
N#CC1=C(SCC(N)=O)NC2=C(C(=O)c3ccccc32)C1c1ccc(Cl)cc1 (stereo not drawn)	33*	-1	12	-1	-5	10	54*	RORg DNA counter=>40
CCOc1nc(-c2ccccc2)ccc1-c1noc(-c2ccncc2)n1	29*	0	8	1	8	3	24*
COc1ccc(O)c(/C=N/NC(=S)NCCc2ccccc2)c1	6	-8	5	0	18	3	.
CCOC(=O)Nc1ccc2c(COC(=O)CNS(=O)(=O)c3cccc(Br)c3)cc(=O)oc2c1	76*	-5	-4	0	13	5	43*
Cc1c(C(=O)Nc2nccs2)oc2ccc(Br)cc12	13	-14	-16	1	3	6	.
Cc1ccc(-c2c(C#N)c(N)n(-c3ccc(Cl)cc3)c(=O)c2C#N)cc1	38*	0	0	2	-6	3	29*	RORg DNA counter=>40
COc1ccc(-c2ccc(C#N)c(SCC(=O)Nc3sc4c(c3C#N)CCC4)n2)cc1	34*	-2	7	0	1	13	14
O=C(Nc1cccc(C(F)(F)F)c1)c1ccc2sc([C@H]3C[C@H](O)[C@@H](CO)O3)nc2c1	-3	-6	8	1	-4	7	.
CSCCC(NC(=O)C(Cc1c[nH]c2ccccc12)NC(=O)CCNC(=O)OC(C)(C)C)C(=O)NC(CC(=O)O)C(=O)NC(Cc1ccccc1)C(N)=O (stereo not drawn)	-6	.	.	.	.	.	.
CCC[C@H]1[C@@H](OC(=O)NC2CCCCC2)CC[C@@]23CCCN2C(=O)CCC[C@@H]13	0	.	.	.	8	.	.
SMILES	NR1D1 modulator	bovine MsrA act	ASAP1 inh	MsrA inhibitor	HGIII-sPLA2 inh	ARFGAP1 inh	Rev-erbA confirm	others
COC(=O)[C@]12CCCCC=C1N(Cc1ccc(OC)cc1)C(=O)[C@@H]2CC(=O)NCC12CC3CC(CC(C3)C1)C2	1	.	.	.	-14	.	.
COC(=O)c1ccc(CSc2ncnc3c2oc2ccccc23)o1	147*	-1	-6	0	-4	-10	144*	RORg DNA counter=>40
Cc1nc(SCC(=O)NCCc2ccccc2)c2oc3ccccc3c2n1	+	-12	-6	0	1	3	+	RORg DNA counter=>40
CC(=O)c1ccccc1NC(=O)c1cc(S(=O)(=O)N2CCOCC2)ccc1N1CCCC1	144*	-3	2	-1	-1	12	145*	RORg DNA counter=>40
CCc1nnc(NC(=O)c2oc3ccc(Br)cc3c2C)s1	42*	-12	-10	1	4	11	40*	RORg DNA counter=>40
COc1ccc(N=Nc2cc(OC)c(N)cc2OC)cc1	11	-6	-6	1	18	1	.
Cc1sc2ncnc(SCC(=O)N3c4ccccc4Sc4ccc(Cl)cc43)c2c1C	132*	2	1	1	0	1	17*
CCC(=O)OCCNc1cc(Sc2nc3ccccc3s2)c2nonc2c1[N+](=O)[O-]	12	-20	16	1	11	5	.
CCc1ccccc1NC(=O)CN1C(=O)C2CCCN2c2ncc(Cl)cc21 (stereo not drawn)	-3	0	-2	0	-9	-9	.
Cc1cc(C)cc(Nc2nc3c(S(=O)(=O)c4ccccc4)nnn3c3ccccc23)c1	52*	-5	-12	-1	1	3	2
COc1cccc(/C=C2/SC(=S)N(CCCC(=O)Nc3ccc(O)cc3)C2=O)c1	6	-1	2	0	-36	16	.
c1ccc(-c2cc(-c3nnc4sc(Cc5cccs5)nn34)[nH]n2)cc1	-9	.	.	.	-42	.	.

From PubChem
